Reference: ChEMBL document CHEMBL1156875, “Anti-influenza drug discovery: structure-activity relationship and mechanistic insight into novel angelicin derivatives” (J Med Chem, 2010)

What was measured:
[1] = Cytotoxicity against MDCK cells after 72 hrs; assay type: cell-based, Canis lupus familiaris; conditions: dog
In short: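 Uninfected MDCK monolayers (seeded at 1.1 × 10^5 cells/mL, grown 24-30 h to about 90% confluency) exposed to graded compound concentrations for 72 h at 37 C. Read by formaldehyde fixation, 0.1% crystal violet staining and absorbance at 570 nm. CC50 = concentration reducing viability to 50% of control. Triplicate, repeated at least twice.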

Influenza A virus = assay: Antiviral activity against human influenza A virus A/WSN/33 (H1N1) in MDCK cells assessed as reduction of virus-induced cytopathic effect; assay type: functional, organism-based; conditions: A/WSN/1933(H1N1)
In short: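 MDCK cells (1.1 × 10^5 cells/mL in DMEM + 10% FBS) grown 24-30 h at 37 C to about 90% confluency. Virus (100 TCID50) premixed with serially diluted compound, adsorbed 1 h at 37 C. Overlay of serum-free DMEM with trypsin 2.5 μg/mL and 0.1% DMSO, then 72 h at 37 C. Formaldehyde fixation, crystal violet stain, A570. IC50 = 50% CPE reduction versus virus control. Triplicate, at least two runs.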

Row | Structure (SMILES) | CC50 at 72 h [1] | IC50 (Influenza A virus)
1 | COc1ccc(C(=O)c2oc3ccc4c(C)cc(=O)oc4c3c2-c2ccccc2)cc1 | > 25000 nM | 1670 nM
2 | O=C(c1ccccc1)c1oc2ccc3c(-c4ccccc4)cc(=O)oc3c2c1-c1ccccc1 | > 25000 nM | > 25000 nM
3 | Cc1cc(=O)oc2c1ccc1oc(C(=O)c3ccccc3)c(-c3cccc(Cl)c3)c12 | > 25000 nM | 1410 nM
4 | CCCc1cc(=O)oc2c1ccc1oc(C(=O)c3ccccc3)c(-c3ccccc3)c12 | > 25000 nM | 470 nM
5 | Cc1cc(=O)oc2c1ccc1oc(Cc3ccccc3)c(-c3ccccc3)c12 | > 25000 nM | 630 nM
6 | Cc1cccc(C(=O)c2oc3ccc4c(C)cc(=O)oc4c3c2-c2ccccc2)c1 | > 25000 nM | 260 nM
7 | Cc1cc(=O)oc2c1ccc1oc(C(=O)c3ccccc3)c(-c3ccccc3Br)c12 | > 25000 nM | 730 nM
8 | CC(=O)c1oc2ccc3c(C)cc(=O)oc3c2c1-c1ccccc1 | > 25000 nM | > 25000 nM
9 | Cc1cc(=O)oc2c1ccc1oc(C(=O)c3ccc(Cl)cc3)c(-c3ccccc3)c12 | > 25000 nM | 22300 nM
10 | Cc1cc(=O)oc2c1ccc1oc(C(=O)c3cccc([N+](=O)[O-])c3)c(-c3ccccc3)c12 | > 25000 nM | 1710 nM
11 | Cc1cc(=O)oc2c1ccc1oc(C(=O)c3ccccc3)c(-c3cccc(Br)c3)c12 | > 25000 nM | 80 nM
12 | Cc1cc(=O)oc2c1ccc1oc(C(=O)c3cccs3)c(-c3cccc(Br)c3)c12 | > 25000 nM | 60 nM
13 | Cc1cc2ccc3oc(C(=O)c4ccccc4)c(-c4ccccc4)c3c2oc1=O | > 25000 nM | 2790 nM
14 | Cc1cc(=O)oc2c1ccc1oc(C(=O)c3ccccc3)c(-c3ccccc3)c12 | > 25000 nM | 140 nM
15 | CCCCCCCCCCc1c(C(=O)c2ccccc2)oc2ccc3c(C)cc(=O)oc3c12 | > 25000 nM | > 25000 nM
16 | Cc1cc(=O)oc2c1ccc1oc(-c3ccccc3)c(-c3ccccc3)c12 | > 25000 nM | > 25000 nM
17 | CCCCOc1cccc(C(=O)c2oc3ccc4c(C)cc(=O)oc4c3c2-c2ccccc2)c1 | > 25000 nM | 80 nM

Row | Structure (SMILES) | CC50 at 72 h [1] | IC50 (Influenza A virus)
18 | Cc1cc(=O)oc2c1ccc1oc(C(=O)c3ccsc3)c(-c3ccccc3)c12 | > 25000 nM | 150 nM
19 | Cc1ccc(-c2c(C(=O)c3ccccc3)oc3ccc4c(C)cc(=O)oc4c23)cc1 | > 25000 nM | 820 nM
20 | Cc1cc(=O)oc2c1ccc1sc(C(=O)c3ccccc3)c(-c3ccccc3)c12 | > 25000 nM | 720 nM
21 | Cc1cc(=O)oc2c1ccc1oc(C(=O)c3ccccc3)c(-c3cc(Br)cc(Br)c3)c12 | > 25000 nM | 100 nM
22 | Cc1cc(=O)oc2c1ccc1oc(C(=O)c3ccccc3)c(-c3cccs3)c12 | > 25000 nM | 150 nM
23 | Cc1cc2oc(C(=O)c3ccccc3)c(-c3ccccc3)c2c2oc(=O)ccc12 | > 25000 nM | 7760 nM
24 | Cc1cc(=O)oc2c1ccc1oc(C(O)c3ccccc3)c(-c3ccccc3)c12 (stereo not given) | > 25000 nM | 320 nM
25 | CCCCCOc1cccc(C(=O)c2oc3ccc4c(C)cc(=O)oc4c3c2-c2ccccc2)c1 | > 25000 nM | 140 nM
26 | Cc1cc(=O)oc2c1ccc1oc(C(=O)c3ccccn3)c(-c3ccccc3)c12 | – | 610 nM
27 | Cc1cc(=O)oc2c1ccc1oc(C(=O)c3cccc(OCCCO)c3)c(-c3ccccc3)c12 | > 25000 nM | 2650 nM
28 | Cc1cc(=O)oc2c1ccc1oc(C(=O)c3ccccc3)cc12 | > 25000 nM | 2430 nM
29 | Cc1cc(=O)oc2c1ccc1oc(C(=O)c3cccc(O)c3)c(-c3ccccc3)c12 | > 25000 nM | 720 nM
30 | Cc1cc(=O)oc2c1ccc1occ(-c3ccccc3)c12 | > 25000 nM | > 25000 nM
31 | Cc1cc(=O)oc2c1ccc1oc(C(=O)c3cccc(Cl)c3)c(-c3ccccc3)c12 | > 25000 nM | 260 nM
32 | Cc1cc(=O)oc2c1ccc1oc(C(=O)c3ccccc3)c(-c3cccc4ccccc34)c12 | > 25000 nM | 880 nM
33 | CCOc1cccc(C(=O)c2oc3ccc4c(C)cc(=O)oc4c3c2-c2ccccc2)c1 | > 25000 nM | 120 nM
